ChEMBL document CHEMBL4840327, “Identification and structure-activity relationship exploration of uracil-based benzoic acid and ester derivatives as novel dipeptidyl Peptidase-4 inhibitors for the treatment of type 2 diabetes mellitus” (Eur J Med Chem, 2021)
Blank lines part the entries; values can stand above or below the molecule they belong to.

What was measured:
Dipeptidyl peptidase 8 = Dipeptidyl peptidase 8 (Homo sapiens, UniProt Q6V1X1); assay: Inhibition of human recombinant DPP8 using Gly-Pro-AMC as substrate preincubated for 15 mins followed by substrate addition and measured for 20 mins by fluorescence based microplate reader assay
Dipeptidyl peptidase 9 = Dipeptidyl peptidase 9 (Homo sapiens, UniProt Q86TI2); assay: Inhibition of human recombinant DPP9 using Gly-Pro-AMC as substrate preincubated for 15 mins followed by substrate addition and measured for 20 mins by fluorescence based microplate reader assay
[1] = Cytotoxicity against human L02 cells assessed as cell viability at 20 uM measured after 48 hrs by MTT assay relative to control; assay type: cell-based; conditions: read-out: Activity
How it was run: (§1)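 Log-phase hepatic LO2 cells seeded at 1 × 10^4 cells/well and exposed to compound or vehicle for 48 h. MTT (5 mg/mL in PBS) added for 4 h at 37 °C, 5% CO2; formazan dissolved in DMSO, absorbance read at 490 nm. Viability given as % of vehicle control; mean ± SD, n = 5.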

[2] = Cytotoxicity against human L02 cells assessed as cell viability up to 100 uM measured after 48 hrs by MTT assay relative to control; assay type: cell-based; conditions: read-out: Activity; how it was run: as §1
[3] = AUC (0 to infinity) in Sprague-Dawley rat at 3 mg/kg, iv measured after 48 hrs by LC-MS/MS analysis; assay type: ADME, organism-based; set-up: route intravenous, time 48 hrs, dose 3 mg/kg; conditions: in vivo
[4] = Metabolic stability in Sprague-Dawley rat plasma assessed as parent compound remaining at 1 uM incubated for 120 mins by LC-MS/MS analysis; assay type: ADME, cell-free; conditions: read-out: Stability
How it was run: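 SD rat plasma incubated with compound for 120 min. Supernatant analysed by LC-MS/MS; remaining % = (C120/C0) × 100. Values come from two independent experiments.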

[5] = Half life in Sprague-Dawley rat at 3 mg/kg, iv measured after 48 hrs by LC-MS/MS analysis; assay type: ADME, organism-based; conditions: in vivo
[6] = Cmax in Sprague-Dawley rat at 3 mg/kg, iv measured after 48 hrs by LC-MS/MS analysis; assay type: ADME, organism-based; set-up: route intravenous, dose 3 mg/kg, time 48 hrs; conditions: in vivo
[7] = Metabolic stability in ICR mouse liver microsomes assessed as parent compound remaining at 0.1 uM incubated for 60 mins in presence of NADPH by LC-MS/MS analysis; assay type: ADME, Microsome; conditions: read-out: Stability
How it was run: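 ICR mouse liver microsomes (1 mg/mL) in 100 mM Tris pH 7.4 with 10 mM MgCl2, preincubated 5 min at 37 °C. Incubated 0–60 min at 37 °C with compound at 0.1 µM final. Quench with ice-cold methanol with 0.5% formic acid, centrifuge, LC-MS/MS. No-microsome controls run; all in duplicate.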

[8] = Clearance in Sprague-Dawley rat at 3 mg/kg, iv measured after 48 hrs by LC-MS/MS analysis; assay type: ADME, organism-based; conditions: in vivo
Dipeptidyl peptidase 4 = Dipeptidyl peptidase 4 (Homo sapiens, UniProt P27487); assay: Inhibition of human recombinant DPP4 using Gly-Pro-AMC as substrate preincubated for 15 mins followed by substrate addition and measured for 20 mins by fluorescence based microplate reader assay
Mus musculus [9] = assay: Hypoglycemic activity in ICR mouse assessed as reduction in glucose secretion at 10 mg/kg, po via gavage administered as single dose pretreated with compound followed by glucose challenge measured after 120 mins relative to control; assay type: functional; set-up: scale not given: the % may be the effect or the level left; conditions: 2 h
How it was run: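 Male ICR mice (6–7 weeks), overnight fasted, n = 8/group. Single gavage dose in water (vehicle: water). Tail-tip blood glucose by glucometer. Oral glucose 3 g/kg given 60 min after treatment (t = 0), and readings taken up to 120 min.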

Mus musculus [10] = assay: Antidiabetic activity in C57BL/6 db/db mouse assessed as reduction in blood glucose AUC (0 to 120 mins) at 10 mg/kg, po administered once daily for 4 weeks followed by 12 hrs fasting and subsequent glucose challenge and measured up to 120 mins by glucometer relative to control; assay type: functional; set-up: scale not given: the % may be the effect or the level left
How it was run: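 Male db/db mice (10 weeks old), grouped by nonfasting and 12 h fasting glucose and body weight, n = 8 per group, lean littermates as lean control. Oral dosing in water once daily for 4 weeks. Then 12 h fast, oral glucose 1.5 g/kg, glucometer readings at 0, 15, 30, 60 and 120 min.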

Mus musculus [11] = assay: Hypoglycemic activity in overnight fasted C57BL/6 db/db mouse reduction in blood glucose AUC (0 to 120 mins) at 10 mg/kg, po pretreated with compound for 30 mins followed by oral glucose challenge and measured up to 120 mins by glucometer relative to control; assay type: functional; set-up: scale not given: the % may be the effect or the level left; conditions: time min <=150
How it was run: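 Male C57BL/6 db/db mice (6–8 weeks, 22 ± 2 g), overnight fasted, n = 6 per group. Oral dosing in water (vehicle: water), then oral glucose 2 g/kg 30 min later. Tail-bleed glucose by glucometer predose and at 0, 15, 30, 60 and 120 min after the load.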

[12] = target: Dipeptidyl peptidase 4 (Rattus norvegicus) (UniProt P14740); assay: In vivo inhibition of DPP4 in Sprague-Dawley rat plasma at 10 mg/kg, po via gavage using Gly-Pro-AMC as substrate measured after 24 hrs relative to control; assay type: functional, organism-based
How it was run: (§2)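 Male SD rats (n = 3/group), fasted overnight, gavaged with 10 mg/kg in distilled water or vehicle. Heparinized orbital blood taken at 0–48 h; plasma stored −20 °C. Plasma mixed with 125 µM Gly-Pro-AMC in 100 mM HEPES pH 7.5, 0.1 mg/mL BSA; AMC release followed 10 min at 37 °C (ex 360/em 460 nm). Rate expressed as % of vehicle-sample rate.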

[13] = target: Dipeptidyl peptidase 4 (Rattus norvegicus) (UniProt P14740); assay: In vivo inhibition of DPP4 in Sprague-Dawley rat plasma at 10 mg/kg, po via gavage using Gly-Pro-AMC as substrate measured after 12 hrs relative to control; assay type: functional, organism-based; how it was run: as §2
[14] = AUC (0 to infinity) in Sprague-Dawley rat at 10 mg/kg, po measured after 48 hrs by LC-MS/MS analysis; assay type: ADME, organism-based; set-up: route oral, dose 10 mg/kg, time 48 hrs; conditions: in vivo
[15] = Half life in Sprague-Dawley rat at 10 mg/kg, po measured after 48 hrs by LC-MS/MS analysis; assay type: ADME, organism-based; conditions: in vivo
[16] = Tmax in Sprague-Dawley rat at 10 mg/kg, po measured after 48 hrs by LC-MS/MS analysis; assay type: ADME, organism-based; conditions: in vivo
[17] = Clearance in Sprague-Dawley rat at 10 mg/kg, po measured after 48 hrs by LC-MS/MS analysis; assay type: ADME, organism-based; conditions: in vivo
[18] = Cmax in Sprague-Dawley rat at 10 mg/kg, po measured after 48 hrs by LC-MS/MS analysis; assay type: ADME, organism-based; set-up: route oral, dose 10 mg/kg, time 48 hrs; conditions: in vivo
[19] = target: Dipeptidyl peptidase 4 (Rattus norvegicus) (UniProt P14740); assay: In vivo inhibition of DPP4 in Sprague-Dawley rat plasma at 10 mg/kg, po via gavage using Gly-Pro-AMC as substrate measured after 30 mins relative to control; assay type: functional, organism-based; how it was run: as §2

Dipeptidyl peptidase 4 (Rattus norvegicus), sequence (P14740 whole entry, looked up): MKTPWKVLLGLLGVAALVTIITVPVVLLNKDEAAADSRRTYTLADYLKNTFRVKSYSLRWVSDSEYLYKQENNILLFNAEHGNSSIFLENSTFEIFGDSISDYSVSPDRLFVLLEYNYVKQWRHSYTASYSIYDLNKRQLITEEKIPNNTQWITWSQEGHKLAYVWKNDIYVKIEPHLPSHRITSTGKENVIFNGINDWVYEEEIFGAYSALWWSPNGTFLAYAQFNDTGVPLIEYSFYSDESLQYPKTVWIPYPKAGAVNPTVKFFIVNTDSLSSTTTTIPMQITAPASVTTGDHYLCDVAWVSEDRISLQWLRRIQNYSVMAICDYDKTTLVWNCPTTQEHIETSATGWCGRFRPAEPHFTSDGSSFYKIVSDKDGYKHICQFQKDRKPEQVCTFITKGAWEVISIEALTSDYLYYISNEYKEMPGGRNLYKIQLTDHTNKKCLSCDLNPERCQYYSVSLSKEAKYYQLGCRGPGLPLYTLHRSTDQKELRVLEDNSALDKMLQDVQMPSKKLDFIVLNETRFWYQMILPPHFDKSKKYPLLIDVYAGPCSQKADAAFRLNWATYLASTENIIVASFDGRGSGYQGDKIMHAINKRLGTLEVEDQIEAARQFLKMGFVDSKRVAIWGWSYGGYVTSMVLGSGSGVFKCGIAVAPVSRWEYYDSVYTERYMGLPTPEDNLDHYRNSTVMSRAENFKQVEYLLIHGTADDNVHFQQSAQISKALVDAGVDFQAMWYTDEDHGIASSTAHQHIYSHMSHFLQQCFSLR
Dipeptidyl peptidase 8, sequence (Q6V1X1 whole entry): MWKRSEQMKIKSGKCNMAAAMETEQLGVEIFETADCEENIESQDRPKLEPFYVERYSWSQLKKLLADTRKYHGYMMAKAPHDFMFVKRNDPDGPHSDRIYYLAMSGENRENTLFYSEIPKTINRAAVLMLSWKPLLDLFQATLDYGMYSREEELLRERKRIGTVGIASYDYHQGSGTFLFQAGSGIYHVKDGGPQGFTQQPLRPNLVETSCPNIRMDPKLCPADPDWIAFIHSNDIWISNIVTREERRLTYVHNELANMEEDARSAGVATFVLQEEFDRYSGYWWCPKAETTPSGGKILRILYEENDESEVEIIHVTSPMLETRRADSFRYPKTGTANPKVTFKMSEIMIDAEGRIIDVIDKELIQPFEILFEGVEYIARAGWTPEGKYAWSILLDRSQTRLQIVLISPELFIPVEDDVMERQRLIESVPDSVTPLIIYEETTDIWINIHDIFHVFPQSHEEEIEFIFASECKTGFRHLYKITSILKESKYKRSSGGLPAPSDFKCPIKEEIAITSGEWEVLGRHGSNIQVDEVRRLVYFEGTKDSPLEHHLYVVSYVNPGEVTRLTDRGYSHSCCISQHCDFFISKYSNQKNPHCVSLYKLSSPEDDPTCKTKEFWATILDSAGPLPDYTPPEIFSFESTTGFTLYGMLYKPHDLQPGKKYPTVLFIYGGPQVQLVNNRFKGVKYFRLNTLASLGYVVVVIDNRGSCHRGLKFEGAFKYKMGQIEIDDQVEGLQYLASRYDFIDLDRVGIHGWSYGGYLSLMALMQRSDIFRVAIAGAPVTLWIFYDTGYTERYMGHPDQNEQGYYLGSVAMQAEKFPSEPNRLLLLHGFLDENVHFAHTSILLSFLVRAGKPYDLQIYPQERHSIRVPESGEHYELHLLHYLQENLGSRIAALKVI
Dipeptidyl peptidase 9, sequence (Q86TI2 whole entry): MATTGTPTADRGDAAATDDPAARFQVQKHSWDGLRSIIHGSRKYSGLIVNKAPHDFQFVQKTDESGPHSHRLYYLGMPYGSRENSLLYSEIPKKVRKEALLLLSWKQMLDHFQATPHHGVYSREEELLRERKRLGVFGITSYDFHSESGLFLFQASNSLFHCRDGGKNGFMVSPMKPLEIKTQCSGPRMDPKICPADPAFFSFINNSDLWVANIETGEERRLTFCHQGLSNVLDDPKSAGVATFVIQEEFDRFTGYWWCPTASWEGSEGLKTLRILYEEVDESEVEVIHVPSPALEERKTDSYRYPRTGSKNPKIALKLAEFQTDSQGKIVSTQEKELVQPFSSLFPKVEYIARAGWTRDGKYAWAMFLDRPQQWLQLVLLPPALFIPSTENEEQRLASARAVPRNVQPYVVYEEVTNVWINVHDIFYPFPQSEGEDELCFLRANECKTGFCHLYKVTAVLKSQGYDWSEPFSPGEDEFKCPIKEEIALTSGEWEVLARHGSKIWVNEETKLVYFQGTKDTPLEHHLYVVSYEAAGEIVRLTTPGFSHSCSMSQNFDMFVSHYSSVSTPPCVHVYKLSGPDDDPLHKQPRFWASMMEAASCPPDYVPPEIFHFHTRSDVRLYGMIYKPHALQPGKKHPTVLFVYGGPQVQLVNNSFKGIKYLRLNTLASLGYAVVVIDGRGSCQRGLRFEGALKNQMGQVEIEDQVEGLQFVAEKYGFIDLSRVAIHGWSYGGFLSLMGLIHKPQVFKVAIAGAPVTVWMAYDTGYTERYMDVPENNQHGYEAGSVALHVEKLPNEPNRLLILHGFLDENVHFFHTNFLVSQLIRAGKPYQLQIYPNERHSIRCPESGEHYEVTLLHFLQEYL
Dipeptidyl peptidase 4, sequence (P27487 whole entry): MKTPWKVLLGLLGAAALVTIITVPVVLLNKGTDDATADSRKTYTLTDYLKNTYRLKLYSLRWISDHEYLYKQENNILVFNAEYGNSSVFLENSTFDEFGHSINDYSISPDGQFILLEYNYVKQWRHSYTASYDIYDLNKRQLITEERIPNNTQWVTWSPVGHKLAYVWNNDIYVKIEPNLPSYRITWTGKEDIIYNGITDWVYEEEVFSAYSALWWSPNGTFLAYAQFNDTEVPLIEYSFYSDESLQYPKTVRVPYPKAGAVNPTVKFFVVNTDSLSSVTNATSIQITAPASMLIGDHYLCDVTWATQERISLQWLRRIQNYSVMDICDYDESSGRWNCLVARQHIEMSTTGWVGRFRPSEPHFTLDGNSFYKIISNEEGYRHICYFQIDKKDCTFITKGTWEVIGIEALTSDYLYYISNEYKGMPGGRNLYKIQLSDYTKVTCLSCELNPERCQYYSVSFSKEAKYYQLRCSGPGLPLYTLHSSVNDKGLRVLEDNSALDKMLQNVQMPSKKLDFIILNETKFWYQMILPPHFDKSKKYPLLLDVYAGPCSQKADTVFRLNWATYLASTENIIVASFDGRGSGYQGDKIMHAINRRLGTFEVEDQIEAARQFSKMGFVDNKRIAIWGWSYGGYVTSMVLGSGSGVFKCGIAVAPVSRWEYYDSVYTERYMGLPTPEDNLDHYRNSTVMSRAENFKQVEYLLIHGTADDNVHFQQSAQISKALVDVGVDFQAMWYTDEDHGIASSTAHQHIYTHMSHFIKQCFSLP

SMILES: CC#CCn1c(N2CCC[C@@H](N)C2)cc(=O)n(Cc2cccc(C(=O)OC)c2Br)c1=O
IC50 (Dipeptidyl peptidase 8): > 100 µM | IC50 (Dipeptidyl peptidase 9): > 100 µM

SMILES: COc1cccc2c1C(=O)c1c(O)c3c(c(O)c1C2=O)C[C@@](O)(C(=O)CO)C[C@@H]3O[C@H]1C[C@H](N)[C@H](O)[C@H](C)O1 [DOXORUBICIN]
viability at 48 h, 20 µM [1]: 25%

SMILES: CC#CCn1c(N2CCC[C@@H](N)C2)cc(=O)n(Cc2cccc(C(=O)OC)c2F)c1=O
IC50 (Dipeptidyl peptidase 8): > 100 µM | IC50 (Dipeptidyl peptidase 9): > 100 µM

SMILES: Cn1c(=O)cc(N2CCC[C@@H](N)C2)n(Cc2ccccc2C#N)c1=O [ALOGLIPTIN]
Activity (Mus musculus [9]): 12.4% | Activity (Mus musculus [10]): 16.7% | Activity (Mus musculus [11]): 40.1% | inhibition [12]: 45%

Continued, in another order:

IC50 (Dipeptidyl peptidase 8): > 100 µM | IC50 (Dipeptidyl peptidase 9): > 100 µM
SMILES: CC#CCn1c(N2CCC[C@@H](N)C2)cc(=O)n(Cc2cc(Br)cc(C(=O)O)c2)c1=O

AUC [3]: 8272.25 ng·h/mL | IC50 (Dipeptidyl peptidase 8): > 100 µM | remaining at 2 h, 1 µM [4]: 103% | IC50 (Dipeptidyl peptidase 9): > 100 µM | half-life [5]: 54.6 min | Cmax [6]: 25700 ng/mL | remaining at 1 h, 0.1 µM [7]: 106% | CL [8]: 64.8 mL/min/kg
SMILES: CC#CCn1c(N2CCC[C@@H](N)C2)cc(=O)n(Cc2cc(C(=O)O)ccc2Cl)c1=O
viability at 48 h [2]: > 95%

IC50 (Dipeptidyl peptidase 4): > 1 µM
SMILES: CC#CCn1c(N2CCC[C@@H](N)C2)cc(=O)n(Cc2cccc(C(=O)O)c2Br)c1=O

IC50 (Dipeptidyl peptidase 8): > 100 µM | IC50 (Dipeptidyl peptidase 9): > 100 µM
SMILES: CC#CCn1c(N2CCC[C@@H](N)C2)cc(=O)n(Cc2cc(Br)cc(C(=O)OC)c2)c1=O

IC50 (Dipeptidyl peptidase 8): > 100 µM | inhibition [13]: > 70% | remaining at 2 h, 1 µM [4]: 64.1% | AUC(0-inf) [14]: 26800 ng·h/mL | IC50 (Dipeptidyl peptidase 9): > 100 µM | half-life [15]: 146 min | Tmax [16]: 22.8 min | CL/F [17]: 9.17 mL/min/kg | Cmax [18]: 3190 ng/mL | remaining at 1 h, 0.1 µM [7]: 34.4% | inhibition [19]: 90%
SMILES: CC#CCn1c(N2CCC[C@@H](N)C2)cc(=O)n(Cc2cc(C(=O)OC)ccc2Cl)c1=O
viability at 48 h [2]: > 95%

IC50 (Dipeptidyl peptidase 4): > 1 µM
SMILES: CC#CCn1c(N2CCC[C@@H](N)C2)cc(=O)n(Cc2cccc(C(=O)O)c2F)c1=O
